MrgX1 allo act = positive allosteric modulators of MrgX1, primary screen, HEK293 cells, Fluo-4 calcium flux | B-score at 10 µM | AID 588675, 2011 | FDSS; hits give high values | 0.63% of 310,000 active | Mas-related G-protein coupled receptor member X1 (Homo sapiens), Q96LB2;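 active = plate-corrected calcium response at least 3 library SD above typical, normal starting fluorescence, not activating the receptor alone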;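 note: compound read alongside a low EC10 to EC30 dose of BAM8-22 agonist; peak minus trough fluorescence over baseline measured at the second addition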
Target sequence (Q96LB2 whole entry, looked up): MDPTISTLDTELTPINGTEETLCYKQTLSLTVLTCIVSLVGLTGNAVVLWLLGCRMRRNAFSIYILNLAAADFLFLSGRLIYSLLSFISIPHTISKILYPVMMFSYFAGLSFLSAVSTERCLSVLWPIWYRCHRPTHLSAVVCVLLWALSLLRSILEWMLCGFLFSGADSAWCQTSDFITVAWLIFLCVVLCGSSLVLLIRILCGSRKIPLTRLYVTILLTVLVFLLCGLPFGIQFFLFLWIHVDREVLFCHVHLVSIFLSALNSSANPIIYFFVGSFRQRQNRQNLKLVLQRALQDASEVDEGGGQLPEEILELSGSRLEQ
MrgX1 ag = agonists of human MrgX1 receptor, primary screen, HEK293 cells, Fluo-4 calcium flux. Mas-related G-protein coupled receptor member X1 (Homo sapiens), Q96LB2. Fluo-4 calcium fluorescence, agonist mode; hits give high values. B-score at 10 µM. 0.44% of 310,000 active. AID 588627, 2011;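 active = calcium response B-score plate-corrected fluorescence ratio at least 3 library SD, with starting fluorescence B-score inside 5 SD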
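Material – MrgX1-expressing HEK293 cells · Input – 15,000 cells seeded per well · Dosing – compound as first of three additions · Times – overnight seeding, then 1 h dark dye loading · Measured by – kinetic Fluo-4 NW fluorescence of intracellular calcium · Read-out – B-scored fluorescence response ratio · Benchmarks – positive and negative control wells on each plate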
MrgX1 antag = antagonists of human MrgX1 receptor, primary screen, HEK293 cells, Fluo-4 calcium flux; Mas-related G-protein coupled receptor member X1 (Homo sapiens), Q96LB2; BAM8-22 antagonism; hits give low values; B-score at 10 µM; 1.3% of 310,000 active; AID 588676, 2011;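 active = calcium-response B-score plate-corrected more than 3 library SD below zero, starting fluorescence within 5 deviations, no agonist response on first addition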;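 note: peak minus trough fluorescence over baseline after final BAM8-22 challenge near maximal dose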
RGS4 act = RGS4 potentiators or activators, primary screen, cell-based, HEK293 M3R inducible RGS4, calcium flux; carbachol calcium flux Fluo4; hits give low values; B-score at 10 µM; 0.92% of 310,000 active;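 active = B-score of the integrated calcium signal more than 4 SD below the library mean, with starting fluorescence not abnormally high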;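 note: negative B-score means reduced calcium response which marks RGS4 activation or potentiation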
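Material: M3R-expressing HEK293 line, RGS4 induced by doxycycline | Schedule: Overnight RGS4 induction, 30 min dye load 37 °C, 20 min compound RT | Measured by: Fluo4 fluorescence kinetic imaging of calcium | Read-out: Integrated calcium ratio converted to B score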
RGS4 inh = RGS4 inhibitors, primary screen, cell-based, HEK293 M3R inducible RGS4, calcium flux; Regulator of G-protein signaling 4 (Homo sapiens), P49798; 0.45% of 310,000 active; B-score at 10 µM; Fluo-4 calcium flux; hits give high values; triggered by carbachol at its EC20; AID 463165, 2010;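 active = B-score, a plate-corrected calcium signal, over three deviations above library mean, with baseline fluorescence within five deviations of library mean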;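 note: RGS4 expression induced by doxycycline in cells with stable M3 receptor; B-score is computed from the integrated fluorescence ratio over baseline after carbachol; higher B-score means a larger calcium signal and so more RGS4 inhibition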
Target sequence (P49798 whole entry, looked up): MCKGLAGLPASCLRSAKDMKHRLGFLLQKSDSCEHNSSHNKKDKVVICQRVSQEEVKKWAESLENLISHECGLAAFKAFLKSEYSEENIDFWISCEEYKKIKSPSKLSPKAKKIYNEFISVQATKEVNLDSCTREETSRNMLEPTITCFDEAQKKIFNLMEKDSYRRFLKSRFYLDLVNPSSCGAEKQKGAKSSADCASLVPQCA
MrgX1 antag conf = MrgX1 receptor antagonists, duplicate retest, confirmation, HEK293 cells, Fluo-4 calcium flux; shares compounds with MrgX1 antag; BAM8-22 calcium flux; hits give low values; remaining BAM8-22 calcium response % of control (hits give low values), % at 10 µM; 19% of 2,300 active;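 active = remaining agonist calcium response no higher than 100% minus 3 SD of agonist-only control wells, with starting fluorescence near control levels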;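 note: agonist BAM8-22 given at a near maximal EC90 to ECmax level; peak minus minimum fluorescence divided by baseline after agonist addition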
HEK293 Ca flux = nonspecific calcium signal in parental HEK293, confirmation, counter-screen for MrgX1 antagonist project, parental HEK293 cells, Fluo-4 calcium flux; fluorescence ratio F(max-min)/F0 at 10 µM; AID 624111, 2012; shares compounds with MrgX1 antag; 2% of 4,000 active; Fluo-4 calcium fluorescence, FDSS;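 active = duplicate-averaged calcium fluorescence ratio at least three times the standard deviation of buffer wells, a nonspecific response in parental cells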
HEK293 Ca counter = calcium response in parental HEK293 cells, primary screen, counter-screen for MrgX1 allosteric activator project, cell-based, Fluo-4 calcium flux, duplicate. 0.4% of 4,000 active. fluorescence ratio F(max-min)/F0 at 10 µM. Fluo-4 fluorescence ratio; hits give high values. shares compounds with MrgX1 antag. AID 624114, 2012;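 active = calcium fluorescence ratio, averaged over duplicates, at least 3 SD of the buffer-well ratio, meaning a nonspecific response in receptor-free cells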;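 note: untransfected parental HEK293 lacking MrgX1 used as counterscreen for MrgX1 allosteric activators; fluorescence change taken during the second addition on a kinetic imager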
HEK293 Ca cntr2 = calcium response in parental HEK293 cells, primary screen, counter-screen for MrgX1 agonist project, cell-based, Fluo-4 calcium flux, duplicate, agonist mode. Fluo-4 calcium fluorescence (FDSS); hits give high values. shares compounds with MrgX1 antag. AID 624115, 2012. 8.7% of 4,000 active. fluorescence ratio F(max-min)/F0 at 10 µM;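 active = calcium fluorescence ratio at least three times the spread of buffer wells, meaning a non-specific response in parental cells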
A number is an active result; – = inactive; · = no result shown. Hits are enriched below; roughly 3.5% of the tested compounds scored in any of these assays.

SMILES | MrgX1 allo act | MrgX1 ag | MrgX1 antag | RGS4 act | RGS4 inh | MrgX1 antag conf | HEK293 Ca flux | HEK293 Ca counter | HEK293 Ca cntr2
CC(=O)c1ccc(Nc2ncnc3c2oc2ccccc23)cc1 | – | – | – | – | – | · | · | · | ·
O=C(Nc1ccc(-c2ccccc2)cc1)c1ccc2c(c1)S(=O)(=O)c1ccccc1C2=O | – | – | -4.7 | – | – | – | – | – | –
COC1OC(COC(=O)c2ccccc2)C(OC(=O)c2ccccc2)C1OC(=O)c1ccccc1 (configuration not stated) | – | – | -5.5 | – | – | – | – | – | –
CC(C)Cn1c(N)c(C(=O)COC(=O)c2cc(C(F)(F)F)nc3ccccc23)c(=O)n(C)c1=O | – | – | – | · | · | · | · | · | ·
COC(=O)c1ccc(NC(=S)NCCc2ccccc2C)cc1 | – | – | -5 | – | – | – | – | – | –
O=C(NC1CCCC1)c1ccc2c(c1)N(Cc1ccc(F)cc1)CCS2 | – | – | – | – | – | · | · | · | ·
COc1cccc(-c2nc(CS(=O)(=O)CC(=O)N3CCc4ccccc43)c(C)o2)c1 | – | – | -4.88 | – | – | – | – | – | –
CCCOCC1CC(CCc2nc(=S)[nH][nH]2)C(=O)O1 (configuration not stated) | – | – | -5.3 | – | – | – | – | – | –
COC(=O)c1sc(-c2ccc(C(C)(C)C)cc2)cc1NC(=O)COCC(=O)O | – | – | -4.7 | – | – | 68% | – | – | 60
Cc1nn(C)c(C)c1CN(Cc1nc(CCC(C)C)no1)C(C)C | – | – | -4.6 | – | – | – | – | – | –
Cc1ccc(C)c(S(=O)(=O)C(C#N)c2nc3ccccc3nc2N2CCCC2)c1 (configuration not stated) | – | – | – | – | – | · | · | · | ·
COc1ccc2c(c1)CCCN2C(N)=O | – | – | -4.9 | – | – | – | – | – | –
Cc1ccc(C)c(SCC(=O)NCC(c2ccco2)N2CCCCC2)c1 (configuration not stated) | – | – | – | – | – | · | · | · | ·
Cc1ccc(C)c(N2CC(O)(c3cccs3)[N+]3=C2CCCC3)c1 (configuration not stated) | – | – | – | – | – | · | · | · | ·
CCC(C(=O)NCCc1ccc(C)cc1)n1nc(C)c2c(C)n(-c3ccccc3)nc2c1=O (configuration not stated) | – | – | – | – | – | · | · | · | ·
COc1cccc(C2=CC(c3ccccc3)n3nnnc3N2)c1 (configuration not stated) | – | – | -5.6 | – | – | – | – | – | –
CCCC(CCC(=O)NC1CCCCC1)C(=O)O (configuration not stated) | – | – | – | – | – | · | · | · | ·
CCOC(=O)Cc1csc(NS(=O)(=O)Cc2ccccc2)n1 | – | – | -12 | – | – | – | – | – | –
O=[N+]([O-])c1c(Nc2ccc(O)cc2)cc(Cl)c2nonc12 | – | – | -15 | – | – | 16% | – | – | –
O=C(Nc1ccccc1)/C(=C/c1ccccc1)c1ccccc1 | – | – | – | – | – | · | · | · | ·
O=C(O)c1ccc(NC(=S)NC(=O)c2ccc(-c3ccccc3)cc2)cc1 | – | – | -5.2 | – | – | 82% | – | – | –
CCCCC1CCC(C(=O)N(C)CC(=O)Nc2cccc(F)c2)CC1 (configuration not stated) | – | – | -5.4 | – | – | – | – | – | –
Cc1ccc(C(=O)N2C(CC(=O)Nc3ccc(Cl)cc3)C(=O)NC3CCCCC32)cc1 (configuration not stated) | – | – | – | – | – | · | · | · | ·
CCOc1ccc(N(CC(=O)NC2CCCC2)S(=O)(=O)c2c(C)noc2C)cc1 | – | – | -4.8 | – | – | 65% | – | – | –
Fc1cccc(/C=N/Nc2cc(N3CCOCC3)ncn2)c1 | – | – | – | – | – | · | · | · | ·
SMILES | MrgX1 allo act | MrgX1 ag | MrgX1 antag | RGS4 act | RGS4 inh | MrgX1 antag conf | HEK293 Ca flux | HEK293 Ca counter | HEK293 Ca cntr2
CCCCn1c(SCC(=O)N2CCOCC2)nnc1-c1ccoc1C | – | – | – | – | – | · | · | · | ·
Cc1ccc(C(=O)NCc2ccco2)cc1[N+](=O)[O-] | – | – | – | – | – | · | · | · | ·
CC(=O)c1c[nH]c2ccc(C)cc2c1=O | – | – | -4.9 | – | – | 70% | – | – | –
CN(c1ccc(C(=O)NCc2ccncc2)cc1)S(=O)(=O)c1ccc(Cl)cc1 | – | – | – | – | – | · | · | · | ·
COc1ccc(Cl)cc1S(=O)(=O)NCc1cccnc1 | – | – | -5.7 | – | – | – | – | – | –
COc1cc(-c2nnn(CC#N)n2)ccc1OCc1ccccc1 | – | – | -4.7 | – | – | – | – | – | –
CCCCN(C)C(=S)Nc1ccc(Oc2ccccc2)cc1 | – | – | -6.3 | – | – | – | – | – | –
CC(=O)Nc1ccc(-n2c(=O)c3ccccc3c3ccccc3c2=O)cc1 | – | – | – | – | – | · | · | · | ·
N#C/C(=C\c1ccco1)C(=O)Nn1cnnc1 | – | – | – | – | – | · | · | · | ·
CC(C)C1C(C#N)=C(N)Oc2n[nH]c(C(C)(C)C)c21 (configuration not stated) | – | – | – | · | · | · | · | · | ·
CCOc1cccc(-c2csc(C3COc4ccccc4O3)n2)c1 (configuration not stated) | – | – | – | – | – | · | · | · | ·
O=C(c1ccc(NS(=O)(=O)c2ccc(F)cc2)cc1)N1CCC1 | – | – | – | – | – | · | · | · | ·
COC(=O)C1CCN(S(C)(=O)=O)CC1 | – | – | -4.6 | – | – | – | – | – | –
CSc1nnc2c3cc(F)ccc3n(Cc3ccccc3)c2n1 | – | – | – | – | – | · | · | · | ·
Cc1cc(C)cc(NC(=O)COC(=O)CCCNC(=O)c2ccc(Cl)cc2)c1 | – | – | -9.7 | – | – | 77% | – | – | –
Cc1cccc(NC(=O)CSc2nc3ccccc3nc2N2CC(C)OC(C)C2)c1 (configuration not stated) | – | – | – | – | – | · | · | · | ·
CC1(C)CC[C@]2(C(=O)O)CC[C@]3(C)C(=CC[C@@H]4[C@@]5(C)CC[C@H](O)C(C)(C)[C@@H]5CC[C@]43C)[C@@H]2C1 | – | – | – | · | · | · | · | · | ·
CC(=O)Nc1ccc(NC(=O)CSc2ncc(C(=O)Nc3ccc(Cl)cc3)c(=O)n2C)cc1 | – | – | – | – | – | · | · | · | ·
CCCC(=O)c1cc(F)c(N2CCOCC2)cc1C | – | – | – | – | – | · | · | · | ·
COc1cc2c(cc1OC)C(C)N(C(=O)c1cc(C)on1)CC2 (configuration not stated) | – | – | -6.29 | – | – | 85.0% | – | – | –

High-throughput results deposited in PubChem BioAssay by Johns Hopkins Ion Channel Center.
